Source: ChEMBL document CHEMBL1153092, “Discovery of novel thieno[2,3-d]pyrimidin-4-yl hydrazone-based inhibitors of cyclin D1-CDK4: synthesis, biological evaluation and structure-activity relationships. Part 2” (Bioorg Med Chem, 2009)
Converted amounts (≈) assume the structure as drawn. The source made the active and inactive calls. The calls are words filed in the database; no cut-off is given here.

How the values were obtained:
[1] = biological target: Cyclin-dependent kinase 2/cyclin E1 (Homo sapiens, UniProt P24941); assay: Inhibition of CDK2/Cyclin E expressed in Sf9 cells assessed as inhibition of Rb phosphorylation
Outline: (§1)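 CDK4/cyclin D1 or CDK2/cyclin E was purified from baculovirus-infected Sf-9 cells. The substrate was bacterial GST-Rb on glutathione-sepharose beads, with [³³P]ATP. Reactions ran 30 min at 30 °C in filter plates, were washed four times and counted. IC₅₀ (µg/mL) came from dose–response curves, as the mean of at least two determinations.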

PC-6 = assay: Cytotoxicity against human PC6 cells after 3 days by MTT assay; assay type: functional, cell-based; conditions: PC-6, 72 h
Outline: (§2)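 Cells (PC-6 shown) were kept in RPMI 1640 with 10% FBS and plated on day 0. Compound, serially diluted in DMSO, was added on day 1 at ten concentrations. Viable cells were counted by MTT after 3 days of culture. The 50% growth-inhibition concentration was solved from 100×[(T−T₀)/(C−T₀)]=50, where T₀ is the optical density at time zero.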

[2] = biological target: Cyclin-dependent kinase 4/cyclin D1 (Homo sapiens, UniProt P11802); assay: Inhibition of CDK4/Cyclin D1 expressed in Sf9 cells assessed as inhibition of Rb phosphorylation; outline: as §1
Sequence of Cyclin-dependent kinase 4/cyclin D1 (P11802 whole entry): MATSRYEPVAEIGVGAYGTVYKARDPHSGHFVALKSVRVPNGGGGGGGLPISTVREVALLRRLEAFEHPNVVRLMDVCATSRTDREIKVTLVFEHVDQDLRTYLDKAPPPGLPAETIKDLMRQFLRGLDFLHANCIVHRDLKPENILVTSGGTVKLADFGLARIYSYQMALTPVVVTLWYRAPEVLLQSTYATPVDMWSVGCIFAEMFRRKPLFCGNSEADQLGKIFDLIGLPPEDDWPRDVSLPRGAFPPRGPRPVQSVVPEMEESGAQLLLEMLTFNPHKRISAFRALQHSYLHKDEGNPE
Sequence of Cyclin-dependent kinase 4/cyclin D1 (P24385 whole entry, further chain): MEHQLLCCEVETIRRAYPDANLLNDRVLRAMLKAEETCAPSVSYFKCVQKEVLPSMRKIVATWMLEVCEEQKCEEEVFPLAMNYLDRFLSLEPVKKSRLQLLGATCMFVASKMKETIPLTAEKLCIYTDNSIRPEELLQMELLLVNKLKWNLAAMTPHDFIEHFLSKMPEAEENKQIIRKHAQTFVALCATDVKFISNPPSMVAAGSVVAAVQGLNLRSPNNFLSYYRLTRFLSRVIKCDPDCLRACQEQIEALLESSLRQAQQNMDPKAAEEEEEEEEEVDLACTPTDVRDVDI

[3] = Selectivity for CDK4/Cyclin D1 over CDK2/Cyclin E
Outline: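 Selectivity was calculated as CDK2 IC₅₀ divided by CDK4 IC₅₀, using the Rb-phosphorylation kinase assay values.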

HCT-116 [4] = assay: Cytotoxicity against human HCT116 cells after 3 days by MTT assay; assay type: functional, cell-based; conditions: HCT-116, 72 h; outline: as §2
HCT-116 [5] = assay: Cell cycle arrest in human HCT116 cells assessed as accumulation at G1 phase at 50 ng/mL after 16 hrs using propidium iodide staining by flow cytometry; assay type: functional
Outline: (§3)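 HCT116 cells were treated for 16 h with compound at concentrations in ng/mL, with DMSO as control. Cells were then collected and their DNA content was analysed by flow cytometry. The percentages of cells in G0/G1, S and G2/M were quantified.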

Mus musculus [6] = assay: Toxicity in human HCT116 cells xenografted BALB/c mouse assessed as maximum body weight loss rate at 300 mg/kg, iv qd for 4 days measured 1 days post dose; assay type: organism-based, HCT-116; design: dose 300 mg/kg, route intravenous; conditions: in vivo, 24 h
Outline: (§4)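 HCT116 tumour cells implanted s.c. in right hind limb of male BALB/c-nu/nu mice aged 5 or 6 weeks. Dosing began once tumours averaged 80–100 mm³, with compound in 20% Captisol solution given iv or po once daily for 4 days (qdx4). Tumour volume was measured periodically by caliper and body weight was followed. Maximum inhibition of tumour volume and maximum body weight loss are reported with their day after first dose. Deaths were scored as from toxicity or from tumour, out of 5 mice.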

[7] = Aqueous solubility of compound; assay type: physicochemical; conditions: water (aqueous)
Mus musculus [8] = assay: Toxicity in human HCT116 cells xenografted BALB/c mouse assessed as mouse mortality at 300 mg/kg, iv qd for 4 days; assay type: organism-based, HCT-116; design: dose 300 mg/kg, route intravenous; conditions: in vivo, 96 h
Outline: (§5)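 HCT116 cells implanted subcutaneously in right hind limb of male BALB/c-nu/nu mice aged 5 or 6 weeks; dosing began once tumours averaged 80–100 mm³. Compound in 20% Captisol solution given iv or po once daily for 4 days (qdx4). Tumour volume measured periodically by caliper. Deaths scored as toxicity deaths/tumour deaths/mice used, n=5 per group.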

HCT-116 [9] = assay: Antitumor activity against human HCT116 cells xenografted in BALB/c mouse assessed as tumor induced mouse death at 300 mg/kg, iv qd for 4 days; assay type: functional, organism-based; design: dose 300 mg/kg; outline: as §4
HCT-116 [10] = assay: Antitumor activity against human HCT116 cells xenografted in BALB/c mouse assessed as maximum tumor volume inhibition rate at 300 mg/kg, iv qd for 4 days measured 7 days post dose; assay type: functional; outline: as §4
HCT-116 [11] = assay: Antitumor activity against human HCT116 cells xenografted in BALB/c mouse assessed as maximum tumor volume inhibition rate at 300 mg/kg, iv qd for 4 days measured 9 days post dose; assay type: functional; outline: as §4
HCT-116 [12] = assay: Cell cycle arrest in human HCT116 cells assessed as accumulation at G1 phase at 60 ng/mL after 16 hrs using propidium iodide staining by flow cytometry; assay type: functional; outline: as §3
Mus musculus [13] = assay: Toxicity in human HCT116 cells xenografted BALB/c mouse assessed as maximum body weight loss rate at 300 mg/kg, iv qd for 4 days measured 7 days post dose; assay type: organism-based, HCT-116; design: dose 300 mg/kg, route intravenous; conditions: in vivo, 168 h; outline: as §4
HCT-116 [14] = assay: Antitumor activity against human HCT116 cells xenografted in BALB/c mouse assessed as tumor induced mouse death at 350 mg/kg, po qd for 4 days; assay type: functional, organism-based; design: dose 350 mg/kg; outline: as §4
Mus musculus [15] = assay: Toxicity in human HCT116 cells xenografted BALB/c mouse assessed as mouse mortality at 350 mg/kg, po qd for 4 days; assay type: organism-based, HCT-116; design: dose 350 mg/kg, route oral; conditions: in vivo, 96 h; outline: as §5
HCT-116 [16] = assay: Antitumor activity against human HCT116 cells xenografted in BALB/c mouse assessed as maximum tumor volume inhibition rate at 350 mg/kg, po qd for 4 days measured 6 days post dose; assay type: functional; outline: as §4
Mus musculus [17] = assay: Toxicity in human HCT116 cells xenografted BALB/c mouse assessed as maximum body weight loss rate at 350 mg/kg, po qd for 4 days measured 5 days post dose; assay type: organism-based, HCT-116; design: dose 350 mg/kg, route oral; conditions: in vivo, 120 h; outline: as §4
HCT-116 [18] = assay: Cell cycle arrest in human HCT116 cells assessed as decrease in accumulation at G2/M phase at 100 ng/mL after 16 hrs using propidium iodide staining by flow cytometry; assay type: functional, cell-based; outline: as §3
Mus musculus [19] = assay: Toxicity in human HCT116 cells xenografted BALB/c mouse assessed as maximum body weight loss rate at 260 mg/kg, iv qd for 4 days; assay type: organism-based, HCT-116; design: dose 260 mg/kg, route intravenous; conditions: in vivo, 96 h; outline: as §4
HCT-116 [20] = assay: Antitumor activity against human HCT116 cells xenografted in BALB/c mouse assessed as maximum tumor volume inhibition rate at 260 mg/kg, iv qd for 4 days measured 5 days post dose; assay type: functional; outline: as §4
HCT-116 [21] = assay: Cell cycle arrest in human HCT116 cells assessed as accumulation at G1 phase at 100 ng/mL after 16 hrs using propidium iodide staining by flow cytometry; assay type: functional; outline: as §3
Mus musculus [22] = assay: Toxicity in human HCT116 cells xenografted BALB/c mouse assessed as mouse mortality at 260 mg/kg, iv qd for 4 days; assay type: organism-based, HCT-116; design: dose 260 mg/kg, route intravenous; conditions: in vivo, 96 h; outline: as §5
HCT-116 [23] = assay: Antitumor activity against human HCT116 cells xenografted in BALB/c mouse assessed as tumor induced mouse death at 260 mg/kg, iv qd for 4 days; assay type: functional, organism-based; design: dose 260 mg/kg; outline: as §4
HCT-116 [24] = assay: Cell cycle arrest in human HCT116 cells assessed as decrease in accumulation at S phase at 100 ng/mL after 16 hrs using propidium iodide staining by flow cytometry; assay type: functional, cell-based; outline: as §3

| SMILES | IC50 [1] [nM] | IC50 (PC-6) [µg/mL] | IC50 [2] [nM] | Selectivity ratio [3] | IC50 (HCT-116 [4]) [µg/mL] | other results |
| --- | --- | --- | --- | --- | --- | --- |
| CC(C)(C)c1cc2c(N/N=C/c3ccc(C(=O)O)cc3)ncnc2s1 | 1100 | 7.22 (≈ 20.4 µM) | 2760 | 0.4 | 9.99 (≈ 28.2 µM) |  |
| CC(C)(C)c1cc2c(N/N=C/c3ccc4c(c3)CNCC4)ncnc2s1 | 492 | 0.069 (≈ 0.189 µM) | 93 | 5.3 | 0.107 (≈ 0.293 µM) |  |
| CC(C)(C)c1cc2c(N/N=C/c3ccc4c(c3)CCNC4)ncnc2s1 | 1750 | 0.049 (≈ 0.134 µM) | 104 | 16.8 | 0.046 (≈ 0.126 µM) | Activity (HCT-116 [5]): 56%; Activity (Mus musculus [6]): 2.2%; solubility [7]: 8.5 µg/mL (≈ 23.3 µM); Activity (Mus musculus [8]): Non-toxic; Activity (HCT-116 [9]): Active; inhibition in vivo at 300 mg/kg (HCT-116 [10]): 5% |
| CC(C)(C)c1cc2c(N/N=C/c3ccc(CN)cc3)ncnc2s1 | 4710 | 0.214 (≈ 0.63 µM) | 61.9 | 76.2 | 0.334 (≈ 0.984 µM) |  |
| CNCc1ccc(/C=N/Nc2ncnc3sc(C(C)(C)C)cc23)cc1 | 1920 | 0.044 (≈ 0.124 µM) | 107 | 17.9 | 0.056 (≈ 0.158 µM) | inhibition in vivo at 300 mg/kg (HCT-116 [11]): 54%; solubility [7]: 783 µg/mL (≈ 2220 µM); Activity (HCT-116 [12]): 57%; Activity (Mus musculus [13]): 9.7%; Activity (HCT-116 [14]): Active; Activity (Mus musculus [15]): Non-toxic; Activity (Mus musculus [8]): Non-toxic; Activity (HCT-116 [9]): Active; inhibition in vivo at 350 mg/kg (HCT-116 [16]): 57%; Activity (Mus musculus [17]): 16% |
| CC(C)N1Cc2ccc(/C=N/Nc3ncnc4sc(C(C)(C)C)cc34)cc2C1 | 7620 | 0.134 (≈ 0.34 µM) | 203 | 37.5 | 0.206 (≈ 0.523 µM) |  |
| COC(=O)c1ccc(/C=N/Nc2ncnc3sc(C(C)(C)C)cc23)cc1 | > 54300 |  | > 54300 |  |  |  |
| CC(C)(C)c1cc2c(N/N=C/c3ccc(O)cc3)ncnc2s1 | 33700 | > 10 | > 61300 |  | 0.844 (≈ 2.59 µM) |  |
| CC(C)(C)c1cc2c(N/N=C/c3ccc(CO)cc3)ncnc2s1 | 764 | 0.556 (≈ 1.63 µM) | 1170 | 0.7 | 0.665 (≈ 1.95 µM) |  |
| CC(C)(C)c1cc2c(N/N=C/c3ccc4c(c3)CNC4)ncnc2s1 | 1480 | 0.071 (≈ 0.202 µM) | 236 | 6.3 | 0.111 (≈ 0.316 µM) | Activity (HCT-116 [18]): Active; solubility [7]: 2.8 µg/mL (≈ 7.97 µM); Activity (Mus musculus [19]): < 0%; inhibition in vivo at 260 mg/kg (HCT-116 [20]): 61%; Activity (HCT-116 [21]): 62%; Activity (Mus musculus [22]): Non-toxic; Activity (HCT-116 [23]): Active; Activity (HCT-116 [24]): Active |
| CN(CCO)Cc1ccc(/C=N/Nc2ncnc3sc(C(C)(C)C)cc23)cc1 | 729 | 0.124 (≈ 0.312 µM) | 70.4 | 10.4 | 0.169 (≈ 0.425 µM) |  |
| CC(C)(C)c1cc2c(N/N=C/c3ccccc3)ncnc2s1 | > 64400 | 6.54 (≈ 21.1 µM) | 1970 | > 33 |  |  |
| CN(C)S(=O)(=O)c1ccc(/C=N/Nc2ncnc3sc(C(C)(C)C)cc23)cc1 | 2920 | 2.12 (≈ 5.08 µM) | > 47900 |  | 1.42 (≈ 3.4 µM) |  |
| CN(C)Cc1cccc(/C=N/Nc2ncnc3sc(C(C)(C)C)cc23)c1 | 2990 | 0.598 (≈ 1.63 µM) | 70.7 | 42.3 | 0.405 (≈ 1.1 µM) |  |
| CN(C)Cc1ccc(/C=N/Nc2ncnc3sc(C(C)(C)C)cc23)cc1 | 1630 | 0.107 (≈ 0.291 µM) | 210 | 7.8 | 0.128 (≈ 0.348 µM) |  |
| CN1Cc2ccc(/C=N/Nc3ncnc4sc(C(C)(C)C)cc34)cc2C1 | 2740 | 0.05 (≈ 0.137 µM) | 263 | 10.4 | 0.088 (≈ 0.241 µM) |  |
| CN(C)Cc1cccc(/C=N/Nc2ncnc3sc(C(C)(C)C)cc23)n1 | 3800 | 0.381 (≈ 1.03 µM) | 152 | 25 | 0.419 (≈ 1.14 µM) | solubility [7]: 44 µg/mL (≈ 119 µM) |
